Measurements reported in ChEMBL document CHEMBL1125483, “Novel inhibitors of prolyl 4-hydroxylase. 3. Inhibition by the substrate analogue N-oxaloglycine and its derivatives” (J Med Chem, 1992).

Legend:
[1] = molecular target: Prolyl 4-hydroxylase subunit alpha-1 (Rattus norvegicus) (UniProt P54001); test: Compound was evaluated for the inhibition of prolyl 4-hydroxylase at 50 ug/mL
[2] = molecular target: T1, Prolyl 4-hydroxylase subunit alpha-1 (Rattus norvegicus, UniProt P54001); test: (§1) Compound was evaluated for the inhibition of prolyl 4-hydroxylase
Procedure, shortened: (§2)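 Prolyl 4-hydroxylase activity was measured with an indirect assay that follows the conversion of labelled 2-ketoglutarate cosubstrate into labelled succinate. Each point was run in duplicate. IC50 was obtained by interpolation from six-point dose-response curves.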

[3] = molecular target: Prolyl 4-hydroxylase subunit alpha-1 (Rattus norvegicus) (UniProt P54001); test: Compound was evaluated for the inhibition of prolyl 4-hydroxylase at 100 ug/mL
[4] = molecular target: T1, Prolyl 4-hydroxylase subunit alpha-1; test: Compound was evaluated for the inhibition of prolyl 4-hydroxylase
[5] = molecular target: Prolyl 4-hydroxylase subunit alpha-1 (Rattus norvegicus) (UniProt P54001); test: as §1; conditions: concentration not given here; procedure, shortened: as §2
[6] = molecular target: T1, Prolyl 4-hydroxylase subunit alpha-1; test: Inhibitory activity against prolyl 4-hydroxylase
Procedure, shortened: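 Indirect radiometric assay: conversion of labelled cofactor 2-ketoglutarate into labelled succinate measured. Each point in duplicate; IC50 interpolated from six-point dose-response curves.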

[7] = molecular target: Prolyl 4-hydroxylase subunit alpha-1 (Rattus norvegicus) (UniProt P54001); test: Compound was evaluated for the inhibition of prolyl 4-hydroxylase at 100 ug/mL

Chain of Prolyl 4-hydroxylase subunit alpha-1 (Rattus norvegicus) (P54001 whole entry): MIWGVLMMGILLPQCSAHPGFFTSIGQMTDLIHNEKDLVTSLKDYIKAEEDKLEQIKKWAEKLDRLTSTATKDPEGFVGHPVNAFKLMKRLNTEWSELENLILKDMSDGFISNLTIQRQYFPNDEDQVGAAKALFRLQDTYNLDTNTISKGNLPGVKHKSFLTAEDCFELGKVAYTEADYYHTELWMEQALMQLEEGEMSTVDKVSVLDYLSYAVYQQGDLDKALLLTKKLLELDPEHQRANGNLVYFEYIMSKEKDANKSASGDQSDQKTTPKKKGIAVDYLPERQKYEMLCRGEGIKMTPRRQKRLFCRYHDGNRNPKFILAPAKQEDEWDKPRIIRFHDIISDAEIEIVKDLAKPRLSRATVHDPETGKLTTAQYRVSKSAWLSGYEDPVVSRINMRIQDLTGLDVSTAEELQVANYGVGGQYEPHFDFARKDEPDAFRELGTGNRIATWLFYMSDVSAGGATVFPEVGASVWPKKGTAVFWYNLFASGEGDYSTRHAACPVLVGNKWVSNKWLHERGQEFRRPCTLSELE
T1 sequence (P54001 whole entry): as above

Row | Compound | inhibition [1] [%] | IC50 [2] [µM] | also measured
1 | CN(CC(=O)O)C(=O)C(=O)O | 10 |  | 
2 | CC(NC(=O)C(=O)O)C(=O)O (stereo not drawn) |  | 90.7 | 
3 | CSCCC(NC(=O)C(=O)O)C(=O)O (stereo not drawn) |  |  | inhibition [3]: 9%
4 | O=C(CNC(=O)C(=O)O)NS(=O)(=O)c1ccccc1 | 34 |  | 
5 | C[C@@H](NC(=O)C(=O)O)C(=O)O |  |  | IC50 [4]: 621 µM
6 | O=C(O)CCNC(=O)C(=O)O |  |  | inhibition [5]: 24%
7 | CC(C)CC(NC(=O)C(=O)O)C(=O)O (stereo not drawn) | 16 |  | 
8 | CS(=O)(=O)NC(=O)CNC(=O)C(=O)O |  | 414 | 
9 | O=C(O)C(=O)NC(Cc1ccccc1)C(=O)O (stereo not drawn) | 18 |  | 
10 | O=C(O)C(=O)Nc1ccc(C(=O)O)cc1 |  |  | inhibition [7]: 9%

Second part, led by results:

Row | inhibition [1] [%] | IC50 [2] [µM] | Compound | also measured
11 | 10 |  | O=C(O)C(=O)N1CCCC1C(=O)O (stereo not drawn) | 
12 |  | 38.2 | C[C@H](NC(=O)C(=O)O)C(=O)O | 
13 |  | 5.18 | O=C(O)c1ccc(C(=O)O)nc1 [PYRIDINE-2,5-DICARBOXYLIC ACID] | Ki [6]: 0.8 µM
14 | 26 |  | CC(C)(NC(=O)C(=O)O)C(=O)O | 
15 | 16 |  | CCOc1ccc(NC(=O)CNC(=O)C(=O)O)cc1 | 
16 |  | 2.89 | O=C(O)CNC(=O)C(=O)O [N-OXALYLGLYCINE] | Ki [2]: 0.54 µM
